Columns and labels:
[1] = biological target: Cannabinoid receptor 1 (Homo sapiens) (UniProt P21554); experiment: Displacement of [3H]SR141716A from human CB1 expressed in CHO cells at 10 uM; type: cell-based
Procedure, shortened: (§1)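 Membranes from CHO cells expressing hCB1 or hCB2 (40 µg per tube). Radioligand was 1 nM [3H]-SR141716A for CB1 or 1 nM [3H]-CP-55,940 for CB2. Competitor at 10 µM; nonspecific binding defined with 10 µM HU-210. Incubation 1 h at 30 °C in 50 mM Tris-HCl, 3 mM MgCl2, 1 mM EDTA, 0.5% BSA, pH 7.4. Filtered on PEI-treated GF/B and counted. Result is % displacement, ≥3 runs in duplicate, mean ± SEM.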

[2] = biological target: Cannabinoid receptor 2 (Homo sapiens) (UniProt P34972); experiment: Displacement of [3H]CP-55940 from human CB2 expressed in CHO cells at 10 uM; type: cell-based; procedure, shortened: as §1
Sequence of Cannabinoid receptor 2 (Homo sapiens) (P34972 whole entry): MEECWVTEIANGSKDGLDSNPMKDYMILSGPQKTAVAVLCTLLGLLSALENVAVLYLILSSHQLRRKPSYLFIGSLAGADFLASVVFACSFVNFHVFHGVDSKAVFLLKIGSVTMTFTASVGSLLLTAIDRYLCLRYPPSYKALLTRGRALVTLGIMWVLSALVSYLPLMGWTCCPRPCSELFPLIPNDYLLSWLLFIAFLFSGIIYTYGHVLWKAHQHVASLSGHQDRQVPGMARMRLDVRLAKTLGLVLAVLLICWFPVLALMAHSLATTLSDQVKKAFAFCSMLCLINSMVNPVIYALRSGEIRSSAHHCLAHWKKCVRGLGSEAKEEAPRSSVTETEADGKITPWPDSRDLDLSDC

[3] = biological target: T1, Fatty-acid amide hydrolase 1 (Rattus norvegicus) (UniProt P97612); experiment: Inhibitory activity against FAAH in rat brain homogenate at 100 uM; type: tissue-based; conditions: wistar
T1 sequence (whole entry): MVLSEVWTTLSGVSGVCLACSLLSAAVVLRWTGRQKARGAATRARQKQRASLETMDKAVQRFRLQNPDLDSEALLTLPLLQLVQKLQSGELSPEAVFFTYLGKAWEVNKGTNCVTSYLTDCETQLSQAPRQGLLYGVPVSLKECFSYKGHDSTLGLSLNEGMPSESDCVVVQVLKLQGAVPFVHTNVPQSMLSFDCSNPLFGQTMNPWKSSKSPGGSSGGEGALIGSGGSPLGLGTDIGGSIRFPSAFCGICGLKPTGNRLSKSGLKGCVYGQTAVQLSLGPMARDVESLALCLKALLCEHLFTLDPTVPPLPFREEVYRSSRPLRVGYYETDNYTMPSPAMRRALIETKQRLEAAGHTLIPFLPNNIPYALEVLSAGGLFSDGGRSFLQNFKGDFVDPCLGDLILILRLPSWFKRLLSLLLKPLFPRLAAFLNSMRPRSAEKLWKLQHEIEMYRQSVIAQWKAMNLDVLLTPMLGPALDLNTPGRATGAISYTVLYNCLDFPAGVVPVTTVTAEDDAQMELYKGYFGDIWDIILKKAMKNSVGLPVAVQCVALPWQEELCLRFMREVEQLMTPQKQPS
Procedure, shortened: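 Rat brain membrane homogenate hydrolysing anandamide in 10 mM Tris-HCl, 1 mM EDTA, 0.1% BSA, pH 7.6, at 37 °C for 10 min. Reaction quenched with cold chloroform/methanol; radioactivity counted in the aqueous methanol phase. Compound tested at 100 µM; percent inhibition of FAAH activity reported.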

[4] = biological target: T2, Fatty-acid amide hydrolase 1 (Rattus norvegicus, UniProt P97612); experiment: Inhibitory activity against FAAH in Wistar rat brain homogenate at pH 9.0; type: tissue-based
T2 sequence (P97612 whole entry): T1 sequence (whole entry)
Procedure, shortened: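 Enzyme from male Wistar rat (250-300 g) brain membranes, washed by 36 000g spins and kept at -80 °C. Anandamide hydrolysis at pH 9.0 in 10 mM Tris-HCl, 1 mM EDTA, 0.1% BSA, 37 °C for 10 min. Stopped with cold chloroform/methanol, then the methanol/buffer phase was counted for radioactivity. Inhibition curves run ≥3 times in duplicate; IC50 by nonlinear regression, given as pI50 ± SEM.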

Sequence of Cannabinoid receptor 1 (Homo sapiens) (P21554 whole entry): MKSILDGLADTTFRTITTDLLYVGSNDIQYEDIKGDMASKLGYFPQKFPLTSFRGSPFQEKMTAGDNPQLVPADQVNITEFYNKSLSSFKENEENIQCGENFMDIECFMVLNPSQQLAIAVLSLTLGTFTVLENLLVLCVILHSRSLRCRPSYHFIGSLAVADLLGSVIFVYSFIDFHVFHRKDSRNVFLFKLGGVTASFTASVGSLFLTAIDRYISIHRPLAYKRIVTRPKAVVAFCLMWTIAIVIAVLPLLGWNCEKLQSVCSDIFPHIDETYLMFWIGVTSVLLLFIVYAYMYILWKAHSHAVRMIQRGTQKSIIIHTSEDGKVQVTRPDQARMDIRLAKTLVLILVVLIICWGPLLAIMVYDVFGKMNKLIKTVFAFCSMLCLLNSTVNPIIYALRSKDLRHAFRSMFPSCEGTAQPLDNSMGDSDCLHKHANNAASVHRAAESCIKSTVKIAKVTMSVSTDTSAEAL

Compound	Activity [1]	Activity [2]	Inhibition [3]	IC50 [4]
CCCCCCCCN1C(=O)NC(c2ccc(Br)cc2)(c2ccc(Br)cc2)C1=O	45.1%	21.1%		
CCCCCCCCN1C(=O)C(c2ccc(Cl)cc2)(c2ccc(Cl)cc2)NC1=S	36.6%	< 10%		
CCCCCCCCN1C(=O)NC(c2ccc(OC)cc2)(c2ccc(OC)cc2)C1=O	31.2%	< 20%		
COCCCN1C(=O)C(c2ccccc2)(c2ccccc2)NC1=S	29.4%	< 20%		
O=C1NC(c2ccccc2)(c2ccccc2)C(=O)N1Cc1ccccc1	33.7%	< 20%		
CCCCCCN1C(=O)C(c2ccccc2)(c2ccccc2)NC1=S	21.9%	< 20%		
CCN1C(=O)C(c2ccccc2)(c2ccccc2)NC1=S	40%	< 10%		
CCCCCCCN1C(=O)CNC1=O	< 20%	< 20%		
CCCCCN1C(=O)C(c2ccccc2)(c2ccccc2)NC1=S	27.6%	< 20%		
CCCCN1C(=O)NC(c2ccc(Br)cc2)(c2ccc(Br)cc2)C1=O	69.2%	23.1%		
CCCCCN1C(=O)NC(c2ccccc2)(c2ccccc2)C1=O	21.3%	< 20%		
CCCCCCCN1C(=O)C(c2ccc(Cl)cc2)(c2ccc(Cl)cc2)NC1=S	67.8%	< 20%		
CCCCCCCCN1C(=O)C(c2ccccc2)(c2ccccc2)NC1=S	38.8%	< 20%		
O=C1NC(c2ccccc2)C(=O)N1c1ccccc1 (centres undefined)	< 20%	< 20%		
CCN1C(=O)NC(c2ccccc2)(c2ccccc2)C1=O	< 20%	< 20%		
O=C1CNC(=O)N1c1ccccc1	< 20%	< 20%	23%	
CCCCCCCCN1C(=O)NC(c2ccc(F)cc2)(c2ccc(F)cc2)C1=O	40.1%	< 20%		
CCCCN1C(=O)C(c2ccc(Cl)cc2)(c2ccc(Cl)cc2)NC1=S	72.7%	< 20%		
CCCCCCCCCCCCCCN1C(=O)C(c2ccccc2)(c2ccccc2)NC1=S	< 10%	< 20%		0.891 µM
CCCCCCCN1C(=O)C(c2ccccc2)N(c2ccccc2)C1=O (centres undefined)	45.6%	< 20%		

Compound	Activity [1]	Activity [2]	Inhibition [3]	IC50 [4]
O=C1C(c2ccccc2)NC(=S)N1c1ccccc1 (centres undefined)	< 20%	< 20%		
O=C1N(c2ccccc2)C(=S)NC1(c1ccccc1)c1ccccc1	32.6%	< 20%		
CCCCCCCN1C(=O)NC(c2ccc(Cl)cc2)(c2ccc(Cl)cc2)C1=O	42.7%	< 20%		
O=C1NC(=S)NC1(c1ccccc1)c1ccccc1	< 15%	< 10%		
CCCCCCN1C(=O)NC(c2ccccc2)(c2ccccc2)C1=O	29.9%	< 20%		10 µM
CCCCN1C(=O)CNC1=O	< 20%	< 20%	< 10%	
CCCCCCCN1C(=O)NC(c2ccc(Br)cc2)(c2ccc(Br)cc2)C1=O	44.8%	< 20%		
O=C1N(Cc2ccccc2)C(=S)NC1(c1ccccc1)c1ccccc1	44.7%	< 20%		
CCCCCCCCCCCCCCN1C(=O)NC(c2ccccc2)(c2ccccc2)C1=O	< 20%	< 20%		
CCCCCCCN1C(=O)C(c2ccc(Br)cc2)(c2ccc(Br)cc2)NC1=S	34.2%	< 20%		
CCCCCCCCN1C(=O)NC(c2ccccc2)(c2ccccc2)C1=O	25.1%	< 20%		
CCCCCCCN1C(=O)NC(c2ccccc2)(c2ccccc2)C1=O	23.4%	< 20%		8.32 µM
CCCCCCCCN1C(=O)NC(c2ccc(C)cc2)(c2ccc(C)cc2)C1=O	24.5%	< 20%		
O=C1N(CCCO)C(=S)NC1(c1ccccc1)c1ccccc1	20.8%	< 20%		
O=C1NC(=O)C(c2ccccc2)(c2ccccc2)N1	< 20%	< 20%		
CCCCCCCCCCN1C(=O)C(c2ccccc2)(c2ccccc2)NC1=S	< 10%	< 20%		1.35 µM
CCCCCCCN1C(=O)C(c2ccccc2)(c2ccccc2)N(CCCCCCC)C1=S	< 20%	< 20%		
CCCCN1C(=O)CNC1=S	< 20%	< 20%	< 10%	
CCCCCCCCCCCCCCCCN1C(=O)C(c2ccccc2)(c2ccccc2)NC1=S	< 10%	< 10%		
CC(C)CN1C(=O)C(c2ccccc2)(c2ccccc2)NC1=S	34.6%	< 10%		

Compound	Activity [1]	Activity [2]	Inhibition [3]	IC50 [4]
CCCCCCCCN1C(=O)NC(c2ccc(Cl)cc2)(c2ccc(Cl)cc2)C1=O	39.5%	< 20%		
CCCCN1C(=O)C(c2ccccc2)(c2ccccc2)NC1=S	42.8%	< 10%		
CCCCCCCN1C(=O)C(c2ccccc2)(c2ccccc2)NC1=S	28.8%	< 20%		
CCCCCCCCN1C(=O)C(c2ccc(Br)cc2)(c2ccc(Br)cc2)NC1=S	23.4%	< 20%		
CCCCN1C(=O)NC(c2ccccc2)(c2ccccc2)C1=O	< 20%	< 20%		
CCCCCCCCCCN1C(=O)NC(c2ccccc2)(c2ccccc2)C1=O	< 20%	< 20%		
CCCCN1C(=O)NC(c2ccc(Cl)cc2)(c2ccc(Cl)cc2)C1=O	51.2%	< 20%		
O=C1NC(=O)N(c2ccccc2)C1c1ccccc1 (centres undefined)	< 20%	< 20%		
O=C1NC(c2ccccc2)(c2ccccc2)C(=O)N1CCc1ccccc1	< 20%	< 20%		
O=C1N(CCc2ccccc2)C(=S)NC1(c1ccccc1)c1ccccc1	29.3%	< 20%		
CCCCN1C(=O)C(c2ccc(Br)cc2)(c2ccc(Br)cc2)NC1=S	73.8%	< 20%		
O=C1NC(=S)N(c2ccccc2)C1c1ccccc1 (centres undefined)	< 20%	< 20%		
CCCCCCCCCCCCCCCCCCN1C(=O)C(c2ccccc2)(c2ccccc2)NC1=S	< 10%	< 10%		
O=C1N(Cc2ccccc2)C(=S)NC1(c1ccc(Cl)cc1)c1ccc(Cl)cc1	74.2%	< 15%		
CCCCCCCC/C=C\CCCCCCCCN1C(=O)C(c2ccccc2)(c2ccccc2)NC1=S	< 10%	< 10%		
CCCCCCCN1C(=O)C(c2ccccc2)NC1=S (centres undefined)	< 20%	< 20%		
O=C1NC(c2ccc(Cl)cc2)(c2ccc(Cl)cc2)C(=O)N1Cc1ccccc1	72.2%	< 20%		
O=C1CNC(=S)N1c1ccccc1	< 20%	< 20%	25%	
